Source: PubChem
This is a sample that favours compounds with a hit; in the whole collection about 2.9% have one here.
OX1R antag-1: blocks the human orexin 1 receptor | inhibition, % at 6.6 µM | OX1R-expressing cells, FRET antagonist read-out | actives 1.8% (n = 330,000) | O43613 | AID 485270; in the data active means inhibition mostly above about 38%, no sharp cut-off; inactive means mostly below about 40%;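 further: 0% = agonist challenge alone and 100% = reference antagonist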
Target sequence (O43613 whole entry, looked up): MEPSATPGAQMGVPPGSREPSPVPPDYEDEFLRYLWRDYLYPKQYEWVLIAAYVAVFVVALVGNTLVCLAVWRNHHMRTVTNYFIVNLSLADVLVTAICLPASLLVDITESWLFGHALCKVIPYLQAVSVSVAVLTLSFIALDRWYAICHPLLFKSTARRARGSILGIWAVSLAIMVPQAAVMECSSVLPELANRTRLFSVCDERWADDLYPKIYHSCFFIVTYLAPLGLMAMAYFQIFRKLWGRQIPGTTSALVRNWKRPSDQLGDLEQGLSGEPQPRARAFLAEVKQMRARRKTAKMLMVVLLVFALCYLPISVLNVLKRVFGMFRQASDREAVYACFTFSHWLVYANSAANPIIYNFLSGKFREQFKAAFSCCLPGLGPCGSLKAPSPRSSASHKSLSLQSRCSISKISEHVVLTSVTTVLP
OX1R antag-2: human HCRTR1 antagonism; O43613; CHO/OX1R cells, Fluo-8 calcium fluorescence, orexin A; inhibition, % at 5 µM; actives 0.43% (n = 330,000); AID 434989;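 active means inhibition above its plate's threshold, mean inhibition of all tested compounds on the plate plus 3 SD, cut at about 37% in these data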;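 further: 0% = orexin A challenge wells and 100% = SB-334867-A antagonist wells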
CHO-K1 Ca antag: counter-screen for M1 antagonists: effect in parental CHO-K1 cells | ATP-induced calcium, Fluo-8 fluorescence | inhibition, % at 3 µM | actives 0.6% (n = 360,000) | AID 602250;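 active means inhibition above a per-plate cutoff, the plate's mean sample inhibition plus 3 SD, cut at about 24% in these data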;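 further: 0% = DMSO plus EC80 ATP and 100% = DMSO alone without ATP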
M1 PAM parental: nonselective activator or artifact in parental CHO-K1 calcium assay. ATP EC20, Fluo-8 calcium fluorescence; 0% at ATP EC20, 100% at ATP max. activation, % at 3 µM. actives 0.02% (n = 360,000). AID 602247;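 active means activation above the run cutoff, the mean activation of all test compounds plus 3 SD, cut at about 40% in these data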;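 further: peak over basal fluorescence ratio in a 140 s read after ATP addition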
CHO-K1 Ca ag: counter-screen for M1 agonists: effect in parental CHO-K1 cells; Fluo-8 calcium fluorescence; scaled to maximal ATP response, vehicle zero; activation, % at 3 µM; actives 0.48% (n = 360,000); AID 602248; in the data active means activation above about 15%;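 further: untransfected CHO-K1 host cells lacking M1 receptor as counterscreen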
CHO parental Ca: signal in parental CHO cells, OX1R antagonist counter-screen. AID 463079. inhibition, % at 5.6 µM. actives 0.63% (n = 330,000). parental CHO-K1, ATP-induced calcium, Fluo-8 fluorescence;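 active means inhibition above that plate's mean sample inhibition plus 3 SD, cut at about 26% in these data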;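 further: 0% = ATP-challenged DMSO wells and 100% = DMSO wells without ATP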
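Material – parental CHO cells · Reagent – ATP stimulus · Compound – single nominal dose of 5.6 µM per compound · Detection – Fluo-8 fluorescence · Read-out basis – percent inhibition of calcium signal · Controls – ATP-challenged DMSO wells low, unchallenged DMSO wells high · Repeats – no replicates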
OX1R HTRF confirm: confirmation of human orexin 1 receptor antagonists, HTRF format. shares compounds with OX1R antag-1. OX1R-expressing cells, HTRF antagonist assay. inhibition, % at 6.6 µM. actives 49% (n = 1,800). AID 492964; in the data active means inhibition above about 55%;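 further: CHO cells expressing OX1R stimulated with orexin A at about EC80; 0% = agonist challenge alone and 100% = reference antagonist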
CHO-K1 HTRF: signal in parental CHO-K1 cells, OX1R antagonist counter-screen | shares compounds with OX1R antag-1 | HTRF counterscreen | inhibition, % at 6.6 µM | actives 48% (n = 1,800); in the data active means inhibition above about 17%;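 further: 0% = agonist challenge with vehicle and 100% = vehicle alone without agonist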
* marks the source's active call; other numbers are inactive results; nt = no result shown.

SMILES	OX1R antag-1	OX1R antag-2	CHO-K1 Ca antag	M1 PAM parental	CHO-K1 Ca ag	CHO parental Ca	OX1R HTRF confirm	CHO-K1 HTRF
COc1ccccc1NC(=O)c1nn(-c2cccc(C(F)(F)F)c2)ccc1=O	82*	12	-2	11	1	-6	66*	5
CC(=O)Nc1ccc(/C=C/c2ccc3cccc([N+](=O)[O-])c3n2)cc1	87*	8	-5	2	3	-15	62*	10
Cc1cc(C)nc(/N=C(\N)Nc2ccc(S(N)(=O)=O)cc2)n1	2	4	-15	20	2	-9	nt	nt
COc1ccccc1CNCC(=O)Nc1ccc(N(C)C)cc1	-7	-4	-6	4	3	-1	nt	nt
CC(=O)Nc1ccc2nc3ccccc3nc2c1	134*	-5	-2	5	1	-3	110*	65*
Nc1ccc(Sc2ccccc2)nc1	21	-8	6	-12	1	5	nt	nt
CCOC(=O)CSc1nnc2c3ccccc3n(C)c2n1	16	-14	-8	13	0	-13	nt	nt
CCOc1ccc(Nc2ccc([N+](=O)[O-])c3nonc23)cc1	43	-23	12	-15	5	17	nt	nt
O=C(c1ccco1)N1CCN(C(=O)C2CCN(S(=O)(=O)c3cccc4nsnc34)CC2)CC1	100*	-10	8	9	1	-3	30	47*
COC(=O)/C=c1/s/c(=C(/C#N)C(=O)N2CCOCC2)n(-c2ccccc2)c1=O	118*	-2	-4	12	0	-7	38	49*
N#Cc1ccc(C(=O)N(Cc2ccco2)c2c(N)n(Cc3ccccc3)c(=O)[nH]c2=O)cc1	5	-18	-12	-2	0	-2	nt	nt
CC(C)CN(C(=O)c1cc([N+](=O)[O-])cc([N+](=O)[O-])c1)C1CCS(=O)(=O)C1 (stereo not drawn)	91*	-6	-11	0	1	-6	70*	50*
N#C/C(=C/c1ccc(Br)o1)C(N)=O	79*	-11	-9	17	0	-12	44	12
CN1CCN(Cc2c(O)ccc3cc(-c4ccccn4)c(=O)oc23)CC1	81*	-16	0	22	3	-22	49	33*
COc1ccc(CCN(C(=O)c2snc(C(N)=O)c2N)C(C)C(=O)NC2CCCCC2)cc1OC (stereo not drawn)	21	-23	-5	-16	2	-18	nt	nt
NC(=O)C1CCN(C2=C(NS(=O)(=O)c3ccc(Cl)cc3)C(=O)c3ccccc3C2=O)CC1	179*	-34	-8	16	2	-7	53	57*
CC1(C(=O)NS(=O)(=O)c2cccc(C#N)c2)CCN1C(=O)CC1CC1 (stereo not drawn)	nt	nt	-11	18	0	nt	nt	nt
CC(=O)N(/N=C1\Sc2ccccc2C1=O)c1ccccc1C	105*	-13	-7	10	4	-38	38	12
CCCCOc1ccc(CCC(=O)N/N=C/c2ccco2)cc1	13	-12	-9	15	0	-12	nt	nt
N#CCCn1c(O)c(N=NC(=O)CNC(=O)c2cccs2)c2ccccc21	93*	-22	-2	-2	1	-8	38	50*
O=C(O)/C=C/C(=O)Nc1ccc2c(c1)C(=O)c1ccccc1C2=O	83*	-3	-7	8	1	-5	41	50*
CCOC(=O)Cn1nnc(-c2ccc([N+](=O)[O-])cc2)n1	96*	6	-11	11	2	11	37	32*
Nc1nnc(-c2cccc([N+](=O)[O-])c2)s1	111*	-4	6	0	2	-6	35	40*
CCOC(=O)c1c(COC(=O)c2ccco2)nc2ccccc2[n+]1[O-]	107*	-13	2	5	1	-24	53	28*
O=C(COc1ccccc1)Nc1ccc(S(=O)(=O)Nc2ccccn2)cc1	18	-7	-5	6	3	-3	nt	nt
SMILES	OX1R antag-1	OX1R antag-2	CHO-K1 Ca antag	M1 PAM parental	CHO-K1 Ca ag	CHO parental Ca	OX1R HTRF confirm	CHO-K1 HTRF
CCOC(=O)c1ccc(-n2c(CN(CC)CC)nc3ccc([N+](=O)[O-])cc3c2=O)cc1	41	-8	-19	23	4	6	nt	nt
Oc1nc(Nc2ccc(F)cc2)sc1/C=C1\C=Nc2ccccc21	93*	23	-3	7	2	2	23	-1
COc1ccccc1-c1cccc2nccn12	nt	nt	3	7	0	nt	nt	nt
C/C(=N\NC(=O)c1nnn(-c2nonc2N)c1CSc1ccccc1)c1cccnc1	10	-24	-15	21	1	-22	nt	nt
CC(C)(C)n1[nH]c2c3c(ccc2c1=O)C(=O)c1ccccc1C3=O	129*	-31	-19	13	0	-10	46	43*
CN(C)/C(=N\S(=O)(=O)c1ccccc1)c1ccc(Cl)cc1	-1	-21	-4	0	1	1	nt	nt
COCC(=O)N1CCC(Oc2ccc(C(=O)NCCc3ccncc3)cc2)CC1	10	-9	9	-6	0	-3	nt	nt
Cc1ccc2cc3cc(C(=O)NCCCN4CCCCCC4)oc3nc2c1	82*	-24	8	-5	0	-27	42	36*
C[C@@H](NC(=O)C1(c2ccccc2)CCN(C(=O)OC(C)(C)C)CC1)C(=O)N[C@@H](C(=O)O)c1ccccc1	87*	-14	2	-2	0	-6	13	10
Cc1ccc(C(=O)N2CC(C)SC2=Nc2cccc(S(=O)(=O)N(C)C)c2)cc1 (stereo not drawn)	11	-21	-5	16	3	-12	nt	nt
CCOC(=O)CN1C=C(c2ccc3ccccc3n2)C(C[N+](=O)[O-])c2ccccc21 (stereo not drawn)	117*	-20	-4	13	2	-21	55*	67*
COCCn1c(=N)c(C(=O)NCc2ccco2)cc2c(=O)n3ccccc3nc21	167*	-35	-3	9	0	-16	54	72*
Cn1c(=O)c2nc(Cl)c(-c3ccccc3)nc2n(C)c1=O	87*	-16	-8	17	3	-5	52	80*
CCOC(=O)c1c(-c2ccc(Cl)cc2)csc1NC(=O)CNCc1ccco1	35	-24	-19	24	2	-23	nt	nt
Cc1cc(-c2ccc(C)c(S(=O)(=O)NCCCN3CCN(c4ccccc4)CC3)c2)on1	4	-10	18	-9	11	-10	nt	nt
O=C(C1CCCN1S(=O)(=O)c1cccc2cccnc12)N1CCc2ccccc2C1 (stereo not drawn)	17	-13	-10	4	1	-16	nt	nt
CCN(CC)CCNC(=O)C(=O)NCC1OCCN1S(=O)(=O)c1ccc([N+](=O)[O-])cc1 (stereo not drawn)	92*	-6	5	5	6	1	41	64*
